Measurements: ChEMBL document CHEMBL3232976, “Investigation of the cytotoxic, genotoxic, and apoptosis-inducing effects of estragole isolated from fennel (Foeniculum vulgare)” (J Nat Prod, 2014)

Experiments:
[1] = system: HepG2; test: Induction of late apoptosis in human HepG2 cells assessed as induction of DNA fragmentation at 1 uM after 4 hrs by […] relative to control; assay type: functional
How it was run: (§1)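 Cells seeded 48 h before a 4 h exposure; 1 μM staurosporine positive control. Cells permeabilized with ethanol, washed to remove low-molecular-weight DNA, stained with DAPI, and DNA content read by automated image cytometry. Result as % sub-G1 cells below a manually set G1/G0 peak. Three independent experiments, mean ± SEM.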

[2] = system: HepG2; test: Induction of early apoptosis in human HepG2 cells assessed as decrease mitochondrial membrane potential at 0.5 uM after 4 hrs by JC-1 staining relative to control; assay type: functional; set-up: scale not given: the % may be the effect or the level left
How it was run: (§2)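 Cells seeded 48 h before a 4 h exposure; 0.5 μM valinomycin for 4 h as depolarizing positive control. Stained with JC-1 plus DAPI (necrotic cells), read by automated fluorescence image cytometry. Depolarization seen as a fall in red/green ratio; gated as % depolarized cells. Three independent experiments, mean ± SEM.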

[3] = system: HepG2; test: Induction of early apoptosis in human HepG2 cells assessed as decrease mitochondrial membrane potential at 21.14 ug/ml after 4 hrs by JC-1 staining relative to control; assay type: functional; set-up: scale not given: the % may be the effect or the level left; how it was run: as §2
[4] = system: HepG2; test: Induction of late apoptosis in human HepG2 cells assessed as induction of DNA fragmentation at 84.55 ug/ml after 4 hrs by […] relative to control; assay type: functional; how it was run: as §1
[5] = system: HepG2; test: Cytotoxicity against human HepG2 cells assessed as cell viability at 21.14 ug/ml after 4 hrs by MTT assay relative to control; assay type: functional; details: HepG2, 4 h, read-out: Activity
How it was run: (§3)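 HepG2 seeded at 1 × 10^5 cells/well in phenol red-free MEM, grown 24 h, then exposed 4 h to eight concentrations (dissolved in MEM; 2% Triton X100 positive control). MTT 1 mg/mL added for 2 h at 37 °C, formazan dissolved in 2-propanol, A570 minus A650. Viability as % of untreated controls; three independent experiments, mean ± SEM.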

[6] = system: HepG2; test: Cytotoxicity against human HepG2 cells assessed as cell viability at 2.64 ug/ml after 4 hrs by MTT assay relative to control; assay type: functional; details: HepG2, 4 h, read-out: Activity; how it was run: as §3
[7] = system: HepG2; test: Cytotoxicity against human HepG2 cells assessed as cell viability at 84.55 ug/ml after 4 hrs by MTT assay relative to control; assay type: functional; details: HepG2, 4 h, read-out: Activity; how it was run: as §3
[8] = system: HepG2; test: Cytotoxicity against human HepG2 cells assessed as cell viability at 0.67 ug/ml after 4 hrs by MTT assay relative to control; assay type: functional; details: HepG2, 4 h, read-out: Activity; how it was run: as §3
[9] = system: HepG2; test: Cytotoxicity against human HepG2 cells assessed as cell viability at 84.55 ug/ml after 4 hrs by trypan blue dye exclusion assay relative to control; assay type: functional; details: HepG2, 4 h, read-out: Activity
How it was run: (§4)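 Cells seeded at 5 × 10^5/well, grown 24 h, then exposed 4 h to the three highest MTT-tested concentrations. Trypan blue exclusion read on an automated cell counter, unstained cells counted as viable. Viability as % of total cells; three independent experiments, mean ± SEM.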

[10] = system: HepG2; test: Cytotoxicity against human HepG2 cells assessed as cell viability at 21.14 ug/ml after 4 hrs by AO/DAPI double staining relative to control; assay type: functional; details: HepG2, 4 h, read-out: Activity
How it was run: (§5)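 Cells seeded at 5 × 10^5/well, grown 24 h, exposed 4 h to the three highest MTT-tested concentrations. Cell suspension loaded into cassettes coated with acridine orange (all cells) and DAPI (nonviable cells), then counted by automated fluorescence image analysis. Viability as % of total cells; three independent experiments, mean ± SEM.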

[11] = system: HepG2; test: Cytotoxicity against human HepG2 cells assessed as cell viability at 42.28 ug/ml after 4 hrs by trypan blue dye exclusion assay relative to control; assay type: functional; details: HepG2, 4 h, read-out: Activity; how it was run: as §4
[12] = system: HepG2; test: Cytotoxicity against human HepG2 cells assessed as cell viability at 84.55 ug/ml after 4 hrs by AO/DAPI double staining relative to control; assay type: functional; details: HepG2, 4 h, read-out: Activity; how it was run: as §5
[13] = system: HepG2; test: Genotoxicity in human HepG2 cells assessed as DNA strand-breakage at 42.28 ug/ml after 4 hrs by alkaline comet assay; details: hepg2, 4 h
[14] = system: HepG2; test: Induction of early apoptosis in human HepG2 cells assessed as decrease mitochondrial membrane potential at 84.55 ug/ml after 4 hrs by JC-1 staining relative to control; assay type: functional; set-up: scale not given: the % may be the effect or the level left; how it was run: as §2
[15] = system: HepG2; test: Induction of late apoptosis in human HepG2 cells assessed as induction of DNA fragmentation at 21.14 ug/ml after 4 hrs by […] relative to control; assay type: functional; how it was run: as §1
[16] = system: HepG2; test: Induction of late apoptosis in human HepG2 cells assessed as induction of DNA fragmentation at 42.28 ug/ml after 4 hrs by […] relative to control; assay type: functional; how it was run: as §1
[17] = system: HepG2; test: Genotoxicity in human HepG2 cells assessed as DNA strand-breakage at 84.55 ug/ml after 4 hrs by alkaline comet assay; details: hepg2, 4 h
[18] = system: HepG2; test: Cytotoxicity against human HepG2 cells assessed as cell viability at 10.57 ug/ml after 4 hrs by MTT assay relative to control; assay type: functional; details: HepG2, 4 h, read-out: Activity; how it was run: as §3
[19] = system: HepG2; test: Cytotoxicity against human HepG2 cells assessed as cell viability at 42.28 ug/ml after 4 hrs by AO/DAPI double staining relative to control; assay type: functional; details: HepG2, 4 h, read-out: Activity; how it was run: as §5
[20] = system: HepG2; test: Cytotoxicity against human HepG2 cells assessed as cell viability at 42.28 ug/ml after 4 hrs by MTT assay relative to control; assay type: functional; details: HepG2, 4 h, read-out: Activity; how it was run: as §3
[21] = system: HepG2; test: Cytotoxicity against human HepG2 cells assessed as cell viability at 21.14 ug/ml after 4 hrs by trypan blue dye exclusion assay relative to control; assay type: functional; details: HepG2, 4 h, read-out: Activity; how it was run: as §4
[22] = system: HepG2; test: Genotoxicity in human HepG2 cells assessed as DNA strand-breakage at 21.14 ug/ml after 4 hrs by alkaline comet assay; details: hepg2, 4 h
[23] = system: HepG2; test: Induction of early apoptosis in human HepG2 cells assessed as decrease mitochondrial membrane potential at 42.28 ug/ml after 4 hrs by JC-1 staining relative to control; assay type: functional; set-up: scale not given: the % may be the effect or the level left; how it was run: as §2
[24] = system: HepG2; test: Cytotoxicity against human HepG2 cells assessed as cell viability at 5.28 ug/ml after 4 hrs by MTT assay relative to control; assay type: functional; details: HepG2, 4 h, read-out: Activity; how it was run: as §3
[25] = system: HepG2; test: Cytotoxicity against human HepG2 cells assessed as cell viability at 1.32 ug/ml after 4 hrs by MTT assay relative to control; assay type: functional; details: HepG2, 4 h, read-out: Activity; how it was run: as §3

For `CN[C@@H]1C[C@H]2O[C@@](C)([C@@H]1OC)n1c3ccccc3c3c4c(c5c6ccccc6n2c5c31)C(=O)NC4` [STAUROSPORINE], the Activity [1] was 21.1%.
For `CC(C)[C@@H]1NC(=O)[C@H](C)OC(=O)[C@@H](C(C)C)NC(=O)[C@@H](C(C)C)OC(=O)[C@H](C(C)C)NC(=O)[C@H](C)OC(=O)[C@@H](C(C)C)NC(=O)[C@@H](C(C)C)OC(=O)[C@H](C(C)C)NC(=O)[C@H](C)OC(=O)[C@@H](C(C)C)NC(=O)[C@@H](C(C)C)OC1=O` [VALINOMYCIN], the Activity [2] was 40.3%.
In the case of `C=CCc1ccc(OC)cc1` [ESTRAGOLE], the Activity [3] is reported as 15.9%, the Activity [4] is reported as 4.9% and the viability at 21.14 µg/mL [5] is reported as 110%. It also gave a viability at 2.64 µg/mL [6] of 101%, a viability at 84.55 µg/mL [7] of 103% and a viability at 0.67 µg/mL [8] of 106%. The viability at 84.55 µg/mL [9] was 85%, the viability at 21.14 µg/mL [10] was 90.9% and the viability at 42.28 µg/mL [11] was 93.3%. For the same compound, the viability at 84.55 µg/mL [12] was 90.2%, the Activity [13] was “Non-toxic” and the Activity [14] was 13.2%. The Activity [15] was 3.4%, the Activity [16] was 3.7% and the Activity [17] was “Non-toxic”. For the same compound, the viability at 10.57 µg/mL [18] was 117%, the viability at 42.28 µg/mL [19] was 91.7% and the viability at 42.28 µg/mL [20] was 108%. The viability at 21.14 µg/mL [21] was 92.7%, the Activity [22] was “Non-toxic” and the Activity [23] was 12.3%. The viability at 5.28 µg/mL [24] was 104% and the viability at 1.32 µg/mL [25] was 94.8%.
